Results reported in paper PMC6045484 (ACS Omega, 2018).
In brackets after ≈: the same amount, converted by molar mass.

Tests used:
P. falciparum (D6) = experiment: in vitro antimalarial activity, plasmodial LDH; assay type: cell-based, Plasmodium falciparum; conditions: Plasmodium falciparum, D6, 72 h, read-out: P. falciparum (D6) IC50
P. falciparum (W2) = experiment: in vitro antimalarial activity, plasmodial LDH; assay type: cell-based, Plasmodium falciparum; conditions: Plasmodium falciparum, W2, 72 h, read-out: P. falciparum (W2) IC50, CQ-resistant W2 strain, 72 h
In short: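 P. falciparum-infected erythrocytes (2% parasitemia, 2% hematocrit) in RPMI 1640 with 10% human serum and 60 μg/mL amikacin. Exposed to test compound dilutions for 72 h at 37 °C under 90% N2/5% O2/5% CO2. LDH measured with Malstat reagent (30 min, room temperature), then NBT/PES for 1 h in the dark, stopped with 5% acetic acid, read at 650 nm. IC50 from dose-response curves.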

[1] = system: SK-MEL, KB, BT-549, SK-OV-3, VERO and LLC-PK1 cells; experiment: cytotoxicity, neutral red uptake assay; assay type: cell-based, mammalian; conditions: highest test concentration 4760 ng/mL
In short: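 Cells seeded at 25 000/well and allowed 24 h to reach confluence. Test compound was then added and incubated 48 h. Viable cells were counted by a modified neutral red uptake method. The panel was four human cancer lines and two noncancerous mammalian kidney lines. Doxorubicin served as positive control and DMSO as negative control.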

[2] = system: L. donovani promastigotes; experiment: in vitro antileishmanial activity, alamarBlue assay; assay type: cell-based, Leishmania donovani; conditions: Leishmania donovani, 48 h; for IC50: read-out: L. donovani IC50, promastigotes, 48 h; for IC90: read-out: L. donovani IC90, promastigotes, 48 h
C. albicans ATCC90028 = experiment: in vitro antifungal activity; assay type: cell-based, Candida albicans; conditions: Candida albicans; for IC50: ATCC90028, read-out: C. albicans IC50; for MFC: ATCC90028, read-out: C. albicans MFC; for MIC: ATCC90028, read-out: C. albicans MIC
In short: (§1)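 Modified NCCLS broth method in Sabouraud dextrose. Inoculum set by OD630 to 1.5 × 10^3 CFU/mL. Test compound serially diluted in 20% DMSO/saline, duplicate wells, up to 20 μg/mL. Incubated 70–74 h at 35 °C; 530 nm read before and after. IC50 is 50% growth inhibition; MIC is no detectable growth. MFC from clear wells subcultured on agar. Amphotericin B control.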

C. neoformans ATCC90113 = experiment: in vitro antifungal activity; assay type: cell-based, Cryptococcus neoformans; conditions: Cryptococcus neoformans; for IC50: ATCC90113, read-out: C. neoformans IC50; for MFC: ATCC90113, read-out: C. neoformans MFC; for MIC: ATCC90113, read-out: C. neoformans MIC
In short: as §1

A. fumigatus ATCC 90906 = experiment: in vitro antifungal activity; assay type: cell-based, Aspergillus fumigatus; conditions: Aspergillus fumigatus; for IC50: ATCC90906, read-out: A. fumigatus IC50; for MFC: ATCC90906, read-out: A. fumigatus MFC; for MIC: ATCC90906, read-out: A. fumigatus MIC
In short: as §1

SA (ATCC29213) = experiment: in vitro antibacterial activity; assay type: cell-based; conditions: Staphylococcus aureus; for IC50: ATCC29213, read-out: IC50 (concentration that affords 50% growth inhibition), SA; for MBC: ATCC29213, read-out: MBC (minimum bactericidal concentration), SA; for MIC: ATCC29213, read-out: MIC, SA
In short: (§2)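 Test compound serially diluted in 20% DMSO/saline and plated in duplicate, up to 20 μg/mL. Inoculum in cation-adjusted Mueller–Hinton broth, pH 7.3, set by OD630 to 5 × 10^5 CFU/mL. Incubated 16–20 h at 35 °C; 530 nm read before and after. IC50 is 50% growth inhibition; MIC is no detectable growth. MBC from clear wells subcultured on agar. Ciprofloxacin control.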

MRSA (ATCC33591) = experiment: in vitro antibacterial activity; assay type: cell-based, methicillin-resistant Staphylococcus aureus; conditions: Staphylococcus aureus, ATCC33591|MRSA, read-out: MIC, MRSA
In short: as §2

[3] = system: M. intracellulare (ATCC23068); experiment: in vitro antibacterial activity, modified alamarBlue procedure; assay type: cell-based, Mycobacterium intracellulare; conditions: Mycobacterium intracellulare; for IC50: ATCC23068, read-out: IC50 (concentration that affords 50% growth inhibition), M. intracellulare; for MBC: ATCC23068, read-out: MBC (minimum bactericidal concentration), M. intracellulare; for MIC: ATCC23068, read-out: MIC, M. intracellulare
In short: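 Modified alamarBlue microplate method. Test compound serially diluted in 20% DMSO/saline, duplicate wells, up to 20 μg/mL. Inoculum 2.0 × 10^6 CFU/mL in Middlebrook 7H9 with OADC, pH 7.3, containing 5% alamarBlue. Incubated 70–74 h at 37 °C, 10% CO2; fluorescence 544ex/590em read before and after. MIC: no blue-to-pink change. MBC by subculturing blue wells on agar. Ciprofloxacin control.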

Row | Structure (SMILES) | IC50 (P. falciparum (D6)) | IC50 (P. falciparum (W2)) | cytotoxicity CTX [1] | IC50 [2] | IC90 [2] | IC50 (C. albicans ATCC90028) | MFC (C. albicans ATCC90028) | MIC (C. albicans ATCC90028) | IC50 (C. neoformans ATCC90113) | MFC (C. neoformans ATCC90113) | MIC (C. neoformans ATCC90113) | IC50 (A. fumigatus ATCC 90906) | MFC (A. fumigatus ATCC 90906) | MIC (A. fumigatus ATCC 90906) | IC50 (SA (ATCC29213)) | MBC (SA (ATCC29213)) | MIC (SA (ATCC29213)) | MIC (MRSA (ATCC33591)) | IC50 [3] | MBC [3] | further results
1 | CCCCCOc1c(OC)cc(NC(C)CCCNC(=O)C(N)Cc2ccccc2)c2nc(C(C)(C)C)ccc12 (stereo not drawn) [compound 97, 2-Amino-N-(4-(2-tert-butyl-6-methoxy-5-(pentyloxy)quinolin-8-ylamino)pentyl)-3-phenylpropanamide] | 2.5 µg/mL (≈ 4.56 µM) | 1.3 µg/mL (≈ 2.37 µM) | NC (NC, not cytotoxic up to 4760 ng/mL (4.76 μg/mL)) | 4 µg/mL (≈ 7.29 µM) | 6.5 µg/mL (≈ 11.8 µM) | > 20 µg/mL | > 20 µg/mL | > 20 µg/mL | 2.29 µg/mL (≈ 4.17 µM) | 2.5 µg/mL (≈ 4.56 µM) | 2.5 µg/mL (≈ 4.56 µM) | > 20 µg/mL | > 20 µg/mL | > 20 µg/mL | 5.81 µg/mL (≈ 10.6 µM) | > 20 µg/mL | 10 µg/mL (≈ 18.2 µM) | 20 µg/mL (≈ 36.4 µM) | 14.9 µg/mL (≈ 27.2 µM) | > 20 µg/mL | MIC [3]: > 20 µg/mL
2 | CCCCCOc1c(OC)cc(NC(C)CCCNC(=O)C(N)Cc2cc3ccccc3[nH]2)c2nc(C(C)(C)C)ccc12 (stereo not drawn) [compound 98, 2-Amino-N-(4-(2-tert-butyl-6-methoxy-5-(pentyloxy)quinolin-8-ylamino)pentyl)-3-(1H-indol-2-yl)propanamide] | > 4.76 µg/mL | > 4.76 µg/mL | NC (NC, not cytotoxic up to 4760 ng/mL (4.76 μg/mL)) | 1.81 µg/mL (≈ 3.08 µM) | 2.93 µg/mL (≈ 4.98 µM) | 18.8 µg/mL (≈ 31.9 µM) | > 20 µg/mL | > 20 µg/mL | 1.21 µg/mL (≈ 2.06 µM) | 2.5 µg/mL (≈ 4.25 µM) | 2.5 µg/mL (≈ 4.25 µM) | > 20 µg/mL | > 20 µg/mL | > 20 µg/mL | 1.95 µg/mL (≈ 3.32 µM) | 10 µg/mL (≈ 17 µM) | 5 µg/mL (≈ 8.51 µM) | 5 µg/mL (≈ 8.51 µM) | 8.47 µg/mL (≈ 14.4 µM) | 20 µg/mL (≈ 34 µM) | MIC [3]: 10 µg/mL (≈ 17 µM)
3 | CCCCCCOc1c(OC)cc(NC(C)CCCNC(=O)C(N)CCSC)c2nc(C(C)(C)C)ccc12 (stereo not drawn) [compound 102, 2-Amino-N-(4-(2-tert-butyl-5-(hexyloxy)-6-methoxyquinolin-8-ylamino)pentyl)-4-(methylthio)butanamide] | 2.8 µg/mL (≈ 5.12 µM) | 2.8 µg/mL (≈ 5.12 µM) | NC (NC, not cytotoxic up to 4760 ng/mL (4.76 μg/mL)) | 5.9 µg/mL (≈ 10.8 µM) | 22 µg/mL (≈ 40.2 µM) | > 20 µg/mL | > 20 µg/mL | > 20 µg/mL | > 20 µg/mL | > 20 µg/mL | > 20 µg/mL | > 20 µg/mL | > 20 µg/mL | > 20 µg/mL | 5.03 µg/mL (≈ 9.2 µM) | 20 µg/mL (≈ 36.6 µM) | 10 µg/mL (≈ 18.3 µM) | 20 µg/mL (≈ 36.6 µM) | 11.2 µg/mL (≈ 20.4 µM) | 20 µg/mL (≈ 36.6 µM) | MIC [3]: 20 µg/mL (≈ 36.6 µM)
4 | CCCCCCOc1c(OC)cc(NC(C)CCCNC(=O)C(N)C(C)CC)c2nc(C(C)(C)C)ccc12 (stereo not drawn) [compound 104, 2-Amino-N-(4-(2-tert-butyl-5-(hexyloxy)-6-methoxyquinolin-8-ylamino)pentyl)-3-methylpentanamide] | 4.76 µg/mL (≈ 9 µM) | 4 µg/mL (≈ 7.56 µM) | NC (NC, not cytotoxic up to 4760 ng/mL (4.76 μg/mL)) | 16 µg/mL (≈ 30.3 µM) | 30 µg/mL (≈ 56.7 µM) | > 20 µg/mL | > 20 µg/mL | > 20 µg/mL | > 20 µg/mL | > 20 µg/mL | > 20 µg/mL | > 20 µg/mL | > 20 µg/mL | > 20 µg/mL | 13.2 µg/mL (≈ 24.9 µM) | > 20 µg/mL | > 20 µg/mL | > 20 µg/mL | > 20 µg/mL | > 20 µg/mL | MIC [3]: > 20 µg/mL
5 | CCCCCCOc1c(OC)cc(NC(C)CCCNC(=O)C(N)Cc2cnc[nH]2)c2nc(C(C)(C)C)ccc12 (stereo not drawn) [compound 105, 2-Amino-N-(4-(2-tert-butyl-5-(hexyloxy)-6-methoxyquinolin-8-ylamino)pentyl)-3-(1H-imidazole-5-yl)propanamide] | 2.4 µg/mL (≈ 4.34 µM) | 1.7 µg/mL (≈ 3.08 µM) | NC (NC, not cytotoxic up to 4760 ng/mL (4.76 μg/mL)) | 3.5 µg/mL (≈ 6.33 µM) | 7 µg/mL (≈ 12.7 µM) | 19.4 µg/mL (≈ 35.1 µM) | > 20 µg/mL | > 20 µg/mL | > 20 µg/mL | > 20 µg/mL | > 20 µg/mL | > 20 µg/mL | > 20 µg/mL | > 20 µg/mL | 2.79 µg/mL (≈ 5.05 µM) | 10 µg/mL (≈ 18.1 µM) | 5 µg/mL (≈ 9.05 µM) | 10 µg/mL (≈ 18.1 µM) | 5.94 µg/mL (≈ 10.7 µM) | 10 µg/mL (≈ 18.1 µM) | MIC [3]: 10 µg/mL (≈ 18.1 µM)
6 | CCCCCCOc1c(OC)cc(NC(C)CCCNC(=O)C(N)Cc2ccccc2)c2nc(C(C)(C)C)ccc12 (stereo not drawn) [compound 106, 2-Amino-N-(4-(2-tert-butyl-5-(hexyloxy)-6-methoxyquinolin-8-ylamino)pentyl)-3-phenylpropanamide] | > 4.76 µg/mL | > 4.76 µg/mL | NC (NC, not cytotoxic up to 4760 ng/mL (4.76 μg/mL)) | 9.89 µg/mL (≈ 17.6 µM) | > 40 µg/mL | > 20 µg/mL | > 20 µg/mL | > 20 µg/mL | 9.83 µg/mL (≈ 17.5 µM) | 20 µg/mL (≈ 35.5 µM) | 20 µg/mL (≈ 35.5 µM) | > 20 µg/mL | > 20 µg/mL | > 20 µg/mL | 10.7 µg/mL (≈ 19 µM) | > 20 µg/mL | 20 µg/mL (≈ 35.5 µM) | 20 µg/mL (≈ 35.5 µM) | 18.1 µg/mL (≈ 32.1 µM) | > 20 µg/mL | MIC [3]: > 20 µg/mL
7 | CCCCCCOc1c(OC)cc(NC(C)CCCNC(=O)C(C)N)c2nc(C(C)(C)C)ccc12 (stereo not drawn) [compound 107, 2-Amino-N-(4-(2-tert-butyl-5-(hexyloxy)-6-methoxyquinolin-8-ylamino)pentyl)-propanamide] | > 4.76 µg/mL | > 4.76 µg/mL | NC (NC, not cytotoxic up to 4760 ng/mL (4.76 μg/mL)) | 17.1 µg/mL (≈ 35.2 µM) | 37.3 µg/mL (≈ 76.7 µM) | > 20 µg/mL | > 20 µg/mL | > 20 µg/mL | > 20 µg/mL | > 20 µg/mL | > 20 µg/mL | > 20 µg/mL | > 20 µg/mL | > 20 µg/mL | > 20 µg/mL | > 20 µg/mL | > 20 µg/mL | > 20 µg/mL | > 20 µg/mL | > 20 µg/mL | MIC [3]: > 20 µg/mL
8 | CCCCCCOc1c(OC)cc(NC(C)CCCNC(=O)C(N)Cc2cc3ccccc3[nH]2)c2nc(C(C)(C)C)ccc12 (stereo not drawn) [compound 108, 2-Amino-N-(4-(2-tert-butyl-5-(hexyloxy)-6-methoxyquinolin-8-ylamino)pentyl)-3-(1H-indol-2-yl)propanamide] | > 4.76 µg/mL | > 4.76 µg/mL | NC (NC, not cytotoxic up to 4760 ng/mL (4.76 μg/mL)) | 19.1 µg/mL (≈ 31.7 µM) | > 40 µg/mL | > 20 µg/mL | > 20 µg/mL | > 20 µg/mL | 5.09 µg/mL (≈ 8.46 µM) | 10 µg/mL (≈ 16.6 µM) | 10 µg/mL (≈ 16.6 µM) | > 20 µg/mL | > 20 µg/mL | > 20 µg/mL | 4.98 µg/mL (≈ 8.27 µM) | > 20 µg/mL | 10 µg/mL (≈ 16.6 µM) | 10 µg/mL (≈ 16.6 µM) | 12.7 µg/mL (≈ 21.2 µM) | 20 µg/mL (≈ 33.2 µM) | MIC [3]: 20 µg/mL (≈ 33.2 µM)
